Assay results as given in ChEMBL document CHEMBL1130325, “Novel non-nucleoside inhibitors of human immunodeficiency virus type 1 reverse transcriptase. 6. 2-Indol-3-yl- and 2-azaindol-3-yl-dipyridodiazepinones” (J Med Chem, 1997).

Experiments:
[1] = target: Human immunodeficiency virus type 1 reverse transcriptase (Human immunodeficiency virus 1, UniProt Q72547, Y181C); assay: Inhibitory concentration against HIV-1 mutant Y181C reverse transcriptase
Outline: (§1)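 HIV-1 RT is at 0.63 nM in 50 mM Tris pH 7.8 with 4 mM DTT, 60 mM NaCl, 2 mM MgCl2, 0.02% Chaps, 4.8 μg/mL poly(rC)/oligo(dG) and 0.45 μM [3H]dGTP. Incubation is 30 min at room temperature in triplicate wells; [3H] incorporation is read after acid precipitation, minus EDTA background.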

[2] = target: Human immunodeficiency virus type 1 reverse transcriptase (Human immunodeficiency virus 1) (UniProt Q72547); assay: Inhibition against HIV-1 wild type reverse transcriptase […]
[3] = system: Human immunodeficiency virus type 1 reverse transcriptase (Human immunodeficiency virus 1), Q72547 [Y181C]; assay: Inhibition against HIV-1 mutant Y181C reverse transcriptase at 1 mM
[4] = system: Human immunodeficiency virus type 1 reverse transcriptase (Human immunodeficiency virus 1), Q72547 [[…]]; assay: Inhibition against HIV-1 mutant Y188L reverse transcriptase at 1 mM
[5] = target: Human immunodeficiency virus type 1 reverse transcriptase (Human immunodeficiency virus 1, UniProt Q72547); assay: Inhibitory concentration against HIV-1 wild type reverse transcriptase; outline: as §1
[6] = target: Human immunodeficiency virus type 1 reverse transcriptase (Human immunodeficiency virus 1, UniProt Q72547, Y188L); assay: Inhibitory concentration against HIV-1 mutant Y188L reverse transcriptase; outline: as §1
[7] = target: Human immunodeficiency virus type 1 reverse transcriptase (Human immunodeficiency virus 1, UniProt Q72547, P236L); assay: Inhibition against HIV-1 mutant P236L reverse transcriptase […]
[8] = target: Human immunodeficiency virus type 1 reverse transcriptase (Human immunodeficiency virus 1, UniProt Q72547, G190A); assay: Inhibition against HIV-1 mutant G190A reverse transcriptase […]
[9] = target: Human immunodeficiency virus type 1 reverse transcriptase (Human immunodeficiency virus 1, UniProt Q72547, V106A); assay: Inhibition against HIV-1 mutant V106A reverse transcriptase […]
[10] = target: Human immunodeficiency virus type 1 reverse transcriptase (Human immunodeficiency virus 1, UniProt Q72547, K103N); assay: Inhibition against HIV-1 mutant K103N reverse transcriptase […]

| SMILES | IC50 [1] | inhibition [2] | inhibition [3] | inhibition [4] | IC50 [5] | IC50 [6] | IC50 [7] | IC50 [8] | IC50 [9] | IC50 [10] |
| --- | --- | --- | --- | --- | --- | --- | --- | --- | --- | --- |
| CCN1c2ncccc2C(=O)N(C)c2ccc(-c3c[nH]c4ccc(F)cc34)nc21 | 0.555 µM | 63% | 59% | 17% | 0.706 µM | – | – | – | – | – |
| CCN1c2ncccc2C(=O)N(C)c2ccc(-c3c[nH]c4cccnc34)nc21 | – | 21% | 18% | 37% | – | – | – | – | – | – |
| CCN1c2ncccc2C(=O)N(C)c2ccc(-c3c[nH]c4ncccc34)nc21 | 0.2 µM | 76% | 70% | 39% | 0.21 µM | 1.3 µM | – | – | – | – |
| CCN1c2ncccc2C(=O)N(C)c2ccc(-c3c[nH]c4cnccc34)nc21 | 0.098 µM | 94% | 81% | 64% | 0.044 µM | 0.384 µM | < 0.001 µM | 0.019 µM | 0.228 µM | 0.032 µM |
| CCN1c2ncccc2C(=O)N(C)c2ccc(-c3c[nH]c4ccc(OC)cc34)nc21 | 0.23 µM | 61% | 45% | 58% | 0.2 µM | 0.73 µM | 0.404 µM | 0.6 µM | 3.09 µM | 0.935 µM |
| CCN1c2ncccc2C(=O)N(C)c2ccc(-c3c[nH]c4ccncc34)nc21 | 0.222 µM | 87% | 66% | 3% | 0.13 µM | – | – | – | – | – |
| CCN1c2ncccc2C(=O)N(C)c2ccc(-c3cc[nH]c3)nc21 | 0.05 µM | 95% | 91% | 78% | 0.033 µM | 0.1 µM | – | 0.32 µM | 1 µM | – |
| CCN1c2ncccc2C(=O)N(C)c2ccc(-c3c[nH]c4ccccc34)nc21 | 0.028 µM | 96% | 93% | 72% | 0.028 µM | 0.09 µM | 0.079 µM | 0.012 µM | 0.049 µM | 0.097 µM |
